Test results: ChEMBL document CHEMBL1154004, “Relationships between the structures of flavanone derivatives and their effects in enhancing early growth response-1 gene expression” (2009)
The source made the active and inactive calls. No cut-off for these calls is given here.

System: HEK293
Experiment: Increase in EGR1 mRNA expression in human HEK293 cells at 20 ug/mL after 6 to 12 hrs by dual-glo luciferase assay relative to control
Assay type: functional
Details: not given
Outline: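 Egr-1 promoter reporter assay after transient transfection. Activity is the level with compound divided by the compound-free control level, with the control set at 1.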

Q: `O=C1CC(c2ccccc2)Oc2cc(O)ccc21` (centres undefined) [7-HYDROXYFLAVANONE] was tested. Which “fold change (FC)” value did it give?
A: 2.1

Q: How did the “fold change (FC)” value turn out when `O=C1c2ccc(O)cc2OC(c2ccc(O)c(O)c2)C1O` (centres undefined) was run?
A: 1.3

Q: With `O=C1c2c(O)cc(O)cc2OC(c2ccc(O)c(O)c2)C1O` (centres undefined) [TAXIFOLIN] as the molecule, how does the “fold change (FC)” value read?
A: 1.3

Q: How did the “fold change (FC)” value turn out when `O=C1C[C@@H](c2ccc(O)c(O)c2)Oc2cc(O)cc(O)c21` [ERIODICTYOL] was run?
A: 2.1

Q: With `Cc1ccc(C2CC(=O)c3cccc(Cl)c3O2)cc1` (centres undefined) as the molecule, how does the “fold change (FC)” value read?
A: 1.3

Q: Which “fold change (FC)” value does the source give for `COc1ccc(C2CC(=O)c3ccccc3O2)cc1` (centres undefined) here?
A: 1.2

Q: With `O=C1CC(c2ccccc2O)Oc2ccccc21` (centres undefined) [2'-HYDROXY-FLAVANONE] as the molecule, how does the “fold change (FC)” value read?
A: 4.2

Q: With `O=C1c2ccc(O)cc2O[C@@H](c2cc(O)c(O)c(O)c2)[C@@H]1O` [DIHYDROROBINETIN] as the molecule, how does the “fold change (FC)” value read?
A: 0.7

Q: `COc1ccc2c(c1)C(=O)CC(c1cccc(OC)c1OC)O2` (centres undefined) was tested. Which “fold change (FC)” value did it give?
A: 3.9

Q: With `COc1ccc2c(c1)C(=O)CC(c1ccccc1)O2` (centres undefined) as the molecule, how does the “fold change (FC)” value read?
A: 1.6

Q: For `O=C1CC(c2cccc(O)c2)Oc2ccccc21` (centres undefined) [3'-HYDROXYFLAVANONE], which “fold change (FC)” value is on record?
A: 6.7

Q: `COc1ccc([C@@H]2CC(=O)c3c(O)cc(O)cc3O2)cc1O` [HESPERETIN] was tested. Which “fold change (FC)” value did it give?
A: 2.4

Q: How did the “fold change (FC)” value turn out when `O=C1CC(c2ccccc2)Oc2c(Cl)cccc21` (centres undefined) was run?
A: 1.7

Q: With `COc1cc(O)c2c(c1)O[C@H](c1ccccc1)CC2=O` [PINOSTROBIN] as the molecule, how does the “fold change (FC)” value read?
A: 1.6

Q: How did the “fold change (FC)” value turn out when `O=C1CC(c2ccccc2O)Oc2ccc(O)cc21` (centres undefined) was run?
A: 1.2

Q: How did the “fold change (FC)” value turn out when `COc1cccc2c1C(=O)CC(c1ccccc1)O2` (centres undefined) was run?
A: 3.6

Q: For `O=C1C[C@@H](c2ccc(O)cc2)Oc2cc(O)cc(O)c21` [NARINGENIN], which “fold change (FC)” value is on record?
A: 1.2

Q: Which “fold change (FC)” value does the source give for `COc1cc(C2CC(=O)c3c(O)cc(O)cc3O2)cc(OC)c1OC` (centres undefined) here?
A: 1.2

Q: For `O=C1CC(c2ccc(F)cc2)Oc2c(Cl)cccc21` (centres undefined), which “fold change (FC)” value is on record?
A: 2.4

Q: `COc1cc(OC)c2c(c1)OC(c1ccccc1)CC2=O` (centres undefined) [DIMETHYLPINOCEMBRIN] was tested. Which “fold change (FC)” value did it give?
A: 1.9

Q: Which “fold change (FC)” value does the source give for `COc1ccc2c(c1)OC(c1cc(OC)c(OC)c(OC)c1)CC2=O` (centres undefined) here?
A: 1

Q: For `COc1cc(O)cc2c1C(=O)CC(c1ccccc1)O2` (centres undefined), which “fold change (FC)” value is on record?
A: 1

Q: For `COc1cc(O)c2c(c1)OC(c1ccc(O)cc1)CC2=O` (centres undefined), which “fold change (FC)” value is on record?
A: 0.4

Q: How did the “fold change (FC)” value turn out when `Cc1ccc(C2CC(=O)c3cc(Cl)ccc3O2)cc1` (centres undefined) was run?
A: 0.8

Q: For `COc1ccc2c(c1)OC(c1ccccc1)CC2=O` (centres undefined), which “fold change (FC)” value is on record?
A: 1.1

Q: For `COc1cc([C@@H]2CC(=O)c3c(O)cc(O)cc3O2)ccc1O` [HOMOERIODICTYOL], which “fold change (FC)” value is on record?
A: 1.2

Q: For `COc1ccc2c(c1)C(=O)CC(c1ccc(OC)c(OC)c1)O2` (centres undefined), which “fold change (FC)” value is on record?
A: 0.7

Q: `COc1ccc(C2CC(=O)c3cc(Cl)ccc3O2)cc1OC` (centres undefined) was tested. Which “fold change (FC)” value did it give?
A: 0.7

Q: With `O=C1C[C@@H](c2ccccc2)Oc2cc(O)cc(O)c21` [PINOCEMBRIN] as the molecule, how does the “fold change (FC)” value read?
A: 0.4

Q: Which “fold change (FC)” value does the source give for `COc1cccc(C2CC(=O)c3cc(OC)ccc3O2)c1` (centres undefined) here?
A: 2.5

Q: `COc1ccc(C2CC(=O)c3ccccc3O2)cc1OC` (centres undefined) was tested. Which “fold change (FC)” value did it give?
A: 4.3

Q: Which “fold change (FC)” value does the source give for `COc1cc(C2CC(=O)c3ccccc3O2)ccc1O` (centres undefined) here?
A: 5.1

Q: How did the “fold change (FC)” value turn out when `O=C1CC(c2ccc(O)cc2)Oc2ccccc21` (centres undefined) [4'-HYDROXY-FLAVANONE] was run?
A: 1.4

Q: How did the “fold change (FC)” value turn out when `O=C1CC(c2ccccc2)Oc2ccccc21` (centres undefined) [FLAVANONE] was run?
A: 2.3

Q: How did the “fold change (FC)” value turn out when `COc1ccc(C2CC(=O)c3c(OC)cc(OC)cc3O2)cc1` (centres undefined) was run?
A: 0.7

Q: `O=C1CC(c2ccccc2)Oc2ccc(O)cc21` (centres undefined) was tested. Which “fold change (FC)” value did it give?
A: 1.3

Q: How did the “fold change (FC)” value turn out when `COc1ccc(C2CC(=O)c3cc(OC)ccc3O2)c(OC)c1` (centres undefined) was run?
A: 1.5

System: HeLa
Experiment: Increase in EGR1 mRNA expression in human HeLa cells after 1 hr by Western blotting
Assay type: functional, cell-based
Details: in the assay text read “EGR1 protein expression” for “EGR1 mRNA expression”
Outline: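 Human cervix carcinoma HeLa cells were left untreated or exposed to compound at 10, 20 or 40 for 1 h. Egr-1 protein level was then examined by Western blot.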

Q: `O=C1CC(c2ccccc2O)Oc2ccccc21` (centres undefined) [2'-HYDROXY-FLAVANONE] was tested. Which Activity did it give?
A: Active

Q: Which Activity does the source give for `O=C1CC(c2cccc(O)c2)Oc2ccccc21` (centres undefined) [3'-HYDROXYFLAVANONE] here?
A: Active
